Source: ChEMBL document CHEMBL3632461 (J Med Chem, 2015)

tested on: not listed separately; experiment: Elimination half life in Wistar rat at 1 mg/kg, iv and 3 or 5 mg/kg, po; format: ADME, organism-based; conditions: in vivo, read-out: beta t1/2 (converted)
Summary of the method: (§1)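 Male CD-1 mice (25−35 g), cannulated Wistar-Han rats (250 g), beagle dogs (12 kg) and cynomolgus monkeys (7 kg), fasted overnight and fed 1.0 or 2.0 h after dosing. iv 1 mg/kg in saline or 12% sulfobutyl ether β-cyclodextrin; po 3 or 5 mg/kg in 0.5% methylcellulose. Parameters calculated from plasma concentration−time data; mean ± SD for n = 3, individual values for n = 2.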

| SMILES | half-life [min] |
| --- | --- |
| COc1ccc(Cl)cc1-c1cc(=O)[nH]c(=S)n1CC(N)=O [PF-06282999] | 45 |
| COc1ccc(-c2cc(=O)[nH]c(=S)n2CC(N)=O)c(OC)c1 | 45.6 |

tested on: not listed separately; experiment: Apparent permeability across RRCK cells; format: ADME, cell-based, Canis lupus familiaris, MDCKII-LE; conditions: dog, MDCK
Summary of the method: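 Passive permeability measured in Ralph−Russ canine kidney (RRCK) cells, a low-transporter line isolated from Madin−Darby canine kidney cells; reported as P_app (10⁻⁶ cm/s).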

| SMILES | Papp [×10⁻⁶ cm/s] |
| --- | --- |
| COc1ccc(Cl)cc1-c1cc(=O)[nH]c(=S)n1CC(N)=O [PF-06282999] | 1.6 |
| COc1ccc(-c2cc(=O)[nH]c(=S)n2CC(N)=O)c(OC)c1 | 0.8 |

tested on: not listed separately; experiment: Fraction unbound in human plasma by equilibrium dialysis method; format: ADME, cell-free; conditions: not given
Summary of the method: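 Fraction unbound in human plasma measured by equilibrium dialysis; mean of three individual determinations.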

| fraction unbound | SMILES |
| --- | --- |
| 0.5 | COc1ccc(-c2cc(=O)[nH]c(=S)n2CC(N)=O)c(OC)c1 |

tested on: not listed separately; experiment: Tmax in Wistar rat at 3 or 5 mg/kg, po; format: ADME, organism-based; conditions: in vivo
Summary of the method: (§2)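 Male animals (CD-1 mice 25−35 g, cannulated Wistar-Han rats 250 g, beagle dogs 12 kg, cynomolgus monkeys 7 kg), fasted overnight and fed 1.0 or 2.0 h after dosing, water ad libitum. Oral dose 3 or 5 mg/kg in 0.5% methylcellulose. Parameters calculated from plasma concentration−time data; mean ± SD for n = 3, individual values for n = 2.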

| SMILES | Tmax [min] |
| --- | --- |
| COc1ccc(Cl)cc1-c1cc(=O)[nH]c(=S)n1CC(N)=O [PF-06282999] | 46.8 |
| COc1ccc(-c2cc(=O)[nH]c(=S)n2CC(N)=O)c(OC)c1 | 30 |

biological target: T1, Myeloperoxidase (Homo sapiens) (UniProt P05164); experiment: Inhibition of peroxidase activity of MPO isolated from human polynuclear leukocytes using Amplex Red as substrate assessed as formation of resorufin by measuring ratio of Kinact to Ki measured every 20 secs by spectrophotometric analysis; conditions: not given
T1 sequence (whole entry): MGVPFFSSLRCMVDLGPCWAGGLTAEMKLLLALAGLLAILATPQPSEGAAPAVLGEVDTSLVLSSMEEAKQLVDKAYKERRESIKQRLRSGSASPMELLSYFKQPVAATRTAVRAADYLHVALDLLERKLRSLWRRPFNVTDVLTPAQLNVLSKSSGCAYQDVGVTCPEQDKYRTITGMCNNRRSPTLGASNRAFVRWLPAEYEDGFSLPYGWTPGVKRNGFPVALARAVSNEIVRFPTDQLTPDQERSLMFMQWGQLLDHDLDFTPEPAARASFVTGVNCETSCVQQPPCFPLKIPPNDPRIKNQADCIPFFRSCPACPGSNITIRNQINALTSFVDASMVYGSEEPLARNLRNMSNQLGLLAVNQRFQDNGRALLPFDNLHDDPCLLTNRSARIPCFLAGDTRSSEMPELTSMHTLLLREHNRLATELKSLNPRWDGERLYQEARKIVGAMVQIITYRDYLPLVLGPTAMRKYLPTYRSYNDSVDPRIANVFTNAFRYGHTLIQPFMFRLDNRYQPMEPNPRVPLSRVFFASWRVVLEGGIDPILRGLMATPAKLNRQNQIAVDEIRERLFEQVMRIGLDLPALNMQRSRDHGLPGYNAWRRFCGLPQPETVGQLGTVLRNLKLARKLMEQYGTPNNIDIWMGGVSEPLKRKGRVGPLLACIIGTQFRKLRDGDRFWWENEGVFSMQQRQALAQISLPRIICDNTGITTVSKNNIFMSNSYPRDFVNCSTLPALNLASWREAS
Summary of the method: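 Enzyme purified from human polynuclear leukocytes. Buffer: 50 mM sodium phosphate pH 7.4, 150 mM NaCl, 1 mM DTPA, 2 μM H2O2, 30 μM Amplex Red, inhibitor or DMSO. Resorufin fluorescence (ex 530/em 580) read every 20 s at room temperature. Progress curves fitted for kobs at each concentration. kinact/KI derived from the kobs versus [I] fit or slope. Geometric mean of at least two experiments.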

| log(ratio) | SMILES |
| --- | --- |
| 4.03 | COc1ccc(-c2cc(=O)[nH]c(=S)n2CC(N)=O)c(OC)c1 |

tested on: not listed separately; experiment: Plasma clearance in Beagle dog at 1 mg/kg, iv and 3 or 5 mg/kg, po; format: ADME, organism-based, Canis lupus familiaris; conditions: not given; summary of the method: as §1

| SMILES | clearance [mL/min/kg] |
| --- | --- |
| COc1ccc(Cl)cc1-c1cc(=O)[nH]c(=S)n1CC(N)=O [PF-06282999] | 3.39 |
| COc1ccc(-c2cc(=O)[nH]c(=S)n2CC(N)=O)c(OC)c1 | 1.31 |

tested on: Hepatocyte; experiment: Intrinsic apparent clearance in human hepatocytes assessed per 10^6 cells; format: ADME, cell-based; conditions: not given
Summary of the method: (§3)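 Stability incubations in NADPH-supplemented human liver microsomes or cryopreserved human hepatocytes. Total apparent intrinsic clearance scaled from the in vitro half-life; microsomes reported per mg protein, hepatocytes per 10⁶ cells.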

| SMILES | CLH(app) [µL/min] |
| --- | --- |
| COc1ccc(Cl)cc1-c1cc(=O)[nH]c(=S)n1CC(N)=O [PF-06282999] | < 6 |
| COc1ccc(-c2cc(=O)[nH]c(=S)n2CC(N)=O)c(OC)c1 | < 6 |

tested on: not listed separately; experiment: Volume of distribution at steady state in Wistar rat at 1 mg/kg, iv and 3 or 5 mg/kg, po; format: ADME, organism-based; conditions: in vivo, read-out: Vdss
Summary of the method: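 Male mice, rats, dogs and cynomolgus monkeys, fasted overnight, fed after dosing. Intravenous dose 1 mg/kg in saline or 12% sulfobutyl ether β-cyclodextrin; oral arm 3 or 5 mg/kg in 0.5% methylcellulose. Steady-state volume derived from plasma concentration−time data; mean ± SD for n = 3, individual values for n = 2.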

| SMILES | Vd [L/kg] |
| --- | --- |
| COc1ccc(Cl)cc1-c1cc(=O)[nH]c(=S)n1CC(N)=O [PF-06282999] | 2.13 |
| COc1ccc(-c2cc(=O)[nH]c(=S)n2CC(N)=O)c(OC)c1 | 1.23 |

tested on: not listed separately; experiment: Oral bioavailability in Beagle dog at 3 or 5 mg/kg; format: ADME, organism-based, Canis lupus familiaris; conditions: in vivo
Summary of the method: (§4)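 Male CD-1 mice, Wistar-Han rats, beagle dogs and cynomolgus monkeys, fasted overnight and fed after dosing. Given po at 3 or 5 mg/kg in 0.5% methylcellulose, with an iv reference dose of 1 mg/kg. Bioavailability derived from plasma concentration−time data; mean ± SD (n = 3) or individual values (n = 2).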

| SMILES | bioavailability [%] |
| --- | --- |
| COc1ccc(Cl)cc1-c1cc(=O)[nH]c(=S)n1CC(N)=O [PF-06282999] | 75 |
| COc1ccc(-c2cc(=O)[nH]c(=S)n2CC(N)=O)c(OC)c1 | 31 |

tested on: not listed separately; experiment: Plasma clearance in Wistar rat at 1 mg/kg, iv and 3 or 5 mg/kg, po; format: ADME, organism-based; conditions: not given; summary of the method: as §1

| SMILES | clearance [mL/min/kg] |
| --- | --- |
| COc1ccc(Cl)cc1-c1cc(=O)[nH]c(=S)n1CC(N)=O [PF-06282999] | 41.8 |
| COc1ccc(-c2cc(=O)[nH]c(=S)n2CC(N)=O)c(OC)c1 | 35.1 |

biological target: T2, Myeloperoxidase (Homo sapiens, UniProt P05164); experiment: Irreversible inhibition of MPO in LPS-stimulated human whole blood after 4 hrs by Amplex Red/H2O2-based fluorescence plate reader analysis; conditions: not given
T2 sequence (P05164 whole entry): T1 sequence (whole entry)
Summary of the method: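 Heparinized whole blood from healthy human volunteers, stimulated with bacterial LPS and incubated with compound for 4 h. MPO captured on anti-MPO antibody plates and washed; residual activity measured with Amplex Red and H₂O₂. IC₅₀ reported as geometric mean [90% CI].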

| IC50 [nM] | SMILES |
| --- | --- |
| 2600 | COc1ccc(-c2cc(=O)[nH]c(=S)n2CC(N)=O)c(OC)c1 |

tested on: Liver microsome; experiment: Intrinsic apparent clearance in human liver microsomes; format: ADME; conditions: not given; summary of the method: as §3

| SMILES | CLH(app) [µL/min/mg] |
| --- | --- |
| COc1ccc(Cl)cc1-c1cc(=O)[nH]c(=S)n1CC(N)=O [PF-06282999] | < 8 |
| COc1ccc(-c2cc(=O)[nH]c(=S)n2CC(N)=O)c(OC)c1 | < 8 |

tested on: not listed separately; experiment: Lipophilicity, log D of the compound at pH 7.4 by shake-flask method; format: physicochemical; conditions: buffer

| SMILES | logD |
| --- | --- |
| COc1ccc(Cl)cc1-c1cc(=O)[nH]c(=S)n1CC(N)=O [PF-06282999] | 0.81 |
| COc1ccc(-c2cc(=O)[nH]c(=S)n2CC(N)=O)c(OC)c1 | 0.59 |

tested on: not listed separately; experiment: Tmax in Beagle dog at 3 or 5 mg/kg, po; format: ADME, organism-based, Canis lupus familiaris; conditions: in vivo; summary of the method: as §2

| SMILES | Tmax [min] |
| --- | --- |
| COc1ccc(Cl)cc1-c1cc(=O)[nH]c(=S)n1CC(N)=O [PF-06282999] | 42 |
| COc1ccc(-c2cc(=O)[nH]c(=S)n2CC(N)=O)c(OC)c1 | 90 |

tested on: not listed separately; experiment: Elimination half life in Beagle dog at 1 mg/kg, iv and 3 or 5 mg/kg, po; format: ADME, organism-based, Canis lupus familiaris; conditions: in vivo, read-out: beta t1/2 (converted); summary of the method: as §1

| SMILES | half-life [min] |
| --- | --- |
| COc1ccc(Cl)cc1-c1cc(=O)[nH]c(=S)n1CC(N)=O [PF-06282999] | 132 |
| COc1ccc(-c2cc(=O)[nH]c(=S)n2CC(N)=O)c(OC)c1 | 204 |

tested on: not listed separately; experiment: Oral bioavailability in Wistar rat at 3 or 5 mg/kg; format: ADME, organism-based; conditions: in vivo; summary of the method: as §4

| SMILES | bioavailability [%] |
| --- | --- |
| COc1ccc(Cl)cc1-c1cc(=O)[nH]c(=S)n1CC(N)=O [PF-06282999] | 86 |
| COc1ccc(-c2cc(=O)[nH]c(=S)n2CC(N)=O)c(OC)c1 | 76 |
